Activity calls are given as the source filed them. No cut-off for these calls is given here. Square brackets hold non-standard residues; d marks the D form. Peptide text beside a SMILES is read from it. * marks the point of attachment. Bpa = N[C@@H](Cc1ccc(C(=O)c2ccccc2)cc1)C(=O)O; Bip = N[C@@H](Cc1ccc(-c2ccccc2)cc1)C(=O)O; Dip = N[C@H](C(=O)O)C(c1ccccc1)c1ccccc1; 1Nal = N[C@@H](Cc1cccc2ccccc12)C(=O)O; Bta = N[C@@H](Cc1csc2ccccc12)C(=O)O; Acetyl(2-thienyl) = O=C(Cc1cccs1)*
Tests used:
[1] = system: Serum; experiment: Drug level in rat serum treated with (S)-2-((S)-2-((S)-1-((S)-2-((S)-2-((S)-3-(1H-indol-3-yl)-2-(2-(thiophen-2-yl)acetamido)propanamido)-3-(1H-indol-2-yl)propanamido)-5-guanidinopentanoyl)pyrrolidine-2-carboxamido)-5-guanidinopentanamido)succinamide at 1 mM after 120 mins by RP-HPLC analysis; format: ADME, cell-free; conditions: 2 h, 1000 µM
[2] = target: T1, Neuromedin-U receptor 1 (Mus musculus, UniProt O55040); experiment: Agonist activity at mouse NMUR1 expressed in HEK293 cells assessed as induction of calcium mobilization after 18 hrs by Fluo-4 AM dye based FLIPR assay; format: functional, cell-based
T1 sequence (O55040 whole entry): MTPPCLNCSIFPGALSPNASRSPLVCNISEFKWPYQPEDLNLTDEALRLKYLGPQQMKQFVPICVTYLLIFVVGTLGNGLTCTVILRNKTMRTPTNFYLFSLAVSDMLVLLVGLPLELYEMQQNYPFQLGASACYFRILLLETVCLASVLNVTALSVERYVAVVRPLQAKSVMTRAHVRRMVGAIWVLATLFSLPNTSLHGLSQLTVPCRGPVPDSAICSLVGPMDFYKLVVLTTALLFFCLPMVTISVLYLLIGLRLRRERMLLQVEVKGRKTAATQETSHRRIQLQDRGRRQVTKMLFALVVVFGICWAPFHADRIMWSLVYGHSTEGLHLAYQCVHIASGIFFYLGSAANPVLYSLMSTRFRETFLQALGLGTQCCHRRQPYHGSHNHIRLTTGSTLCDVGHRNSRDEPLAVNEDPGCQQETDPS

[3] = species on record: Rattus norvegicus; experiment: Stability in rat serum at 1 mM at 120 mins by RP-HPLC/MS analysis
[4] = target: Neuromedin-U receptor 2 (Homo sapiens) (UniProt Q9GZQ4); experiment: Agonist activity at human NMUR2 expressed in CHO cells assessed as induction of Ca2+ flux at 10 nM after 18 hrs by Fluo-4 AM dye based FLIPR assay relative to NMU; format: functional, cell-based
Chain of Neuromedin-U receptor 2 (Homo sapiens) (Q9GZQ4 whole entry): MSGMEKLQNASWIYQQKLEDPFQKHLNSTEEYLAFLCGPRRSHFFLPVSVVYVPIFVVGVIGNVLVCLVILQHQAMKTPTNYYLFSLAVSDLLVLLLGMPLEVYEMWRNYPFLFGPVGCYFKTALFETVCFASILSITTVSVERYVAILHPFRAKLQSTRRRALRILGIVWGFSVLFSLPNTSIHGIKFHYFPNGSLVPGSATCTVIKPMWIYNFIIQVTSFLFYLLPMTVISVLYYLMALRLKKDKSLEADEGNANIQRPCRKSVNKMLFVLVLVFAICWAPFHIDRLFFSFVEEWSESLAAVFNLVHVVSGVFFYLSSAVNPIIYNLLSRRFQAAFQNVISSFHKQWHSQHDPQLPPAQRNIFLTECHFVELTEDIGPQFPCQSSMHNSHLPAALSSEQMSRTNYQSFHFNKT
In short: (§1)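 Human NMUR1 or NMUR2 stably expressed in CHO cells was assayed by Fluo-4 AM (4 μM, 40 min) FLIPR calcium flux, with cells seeded 18 h before. Peptides were tested at single concentrations of 0.1, 10 or 100 nM. Maximal response is expressed as % of hNMU at 1000 nM (=100%).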

[5] = target: T2, Neuromedin-U receptor 1 (Homo sapiens) (UniProt Q9HB89); experiment: Agonist activity at human NMUR1 expressed in CHO cells assessed as induction of Ca2+ flux at 0.1 nM after 18 hrs by Fluo-4 AM dye based FLIPR assay relative to NMU; format: functional, cell-based; in short: as §1
T2 sequence (whole entry): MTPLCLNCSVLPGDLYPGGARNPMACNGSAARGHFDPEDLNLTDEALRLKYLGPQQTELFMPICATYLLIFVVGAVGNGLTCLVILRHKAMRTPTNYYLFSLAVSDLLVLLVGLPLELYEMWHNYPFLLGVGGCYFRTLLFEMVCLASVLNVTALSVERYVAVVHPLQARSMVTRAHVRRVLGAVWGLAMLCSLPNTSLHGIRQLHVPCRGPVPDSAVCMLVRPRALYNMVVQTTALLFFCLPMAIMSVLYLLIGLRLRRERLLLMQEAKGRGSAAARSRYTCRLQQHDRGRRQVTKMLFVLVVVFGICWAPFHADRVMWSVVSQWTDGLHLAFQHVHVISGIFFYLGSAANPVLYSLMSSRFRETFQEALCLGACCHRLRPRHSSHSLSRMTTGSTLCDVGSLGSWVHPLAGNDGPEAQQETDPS

[6] = target: T2, Neuromedin-U receptor 1 (Homo sapiens); experiment: Agonist activity at human NMUR1 expressed in CHO cells assessed as induction of Ca2+ flux at 0.1 to 10 nM after 18 hrs by Fluo-4 AM dye based FLIPR assay relative to NMU; format: functional, cell-based; in short: as §1
[7] = target: Neuromedin-U receptor 2 (Homo sapiens) (UniProt Q9GZQ4); experiment: Agonist activity at human NMUR2 expressed in CHO cells assessed as induction of Ca2+ flux at 100 nM after 18 hrs by Fluo-4 AM dye based FLIPR assay relative to NMU; format: functional, cell-based; in short: as §1
[8] = target: T2, Neuromedin-U receptor 1 (Homo sapiens); experiment: Agonist activity at human NMUR1 expressed in CHO cells assessed as induction of Ca2+ flux at 100 nM after 18 hrs by Fluo-4 AM dye based FLIPR assay relative to NMU; format: functional, cell-based; in short: as §1

## O=C(Cc1cccs1)N[C@@H](Cc1c[nH]c2ccccc12)C(=O)N[C@@H](Cc1c[nH]c2ccccc12)C(=O)O
[1]
  Drug metabolism: Metabolite_Detected

## CC(C)C[C@H](NC(=O)[C@H](Cc1ccccc1)NC(=O)[C@H](Cc1ccc(O)cc1)NC(=O)CNC(=O)[C@H](CCCCN)NC(=O)[C@H](CO)NC(=O)[C@H](CCC(N)=O)NC(=O)CNC(=O)[C@@H](NC(=O)[C@H](CO)NC(=O)[C@@H]1CCCN1C(=O)[C@H](CO)NC(=O)[C@H](CCC(N)=O)NC(=O)[C@H](Cc1ccc(O)cc1)NC(=O)[C@H](CCC(=O)O)NC(=O)[C@H](C)NC(=O)[C@H](CCCCN)NC(=O)[C@@H](N)Cc1ccccc1)C(C)C)C(=O)N[C@@H](Cc1ccccc1)C(=O)N[C@@H](CCCNC(=N)N)C(=O)N1CCC[C@H]1C(=O)N[C@@H](CCCNC(=N)N)C(=O)N[C@@H](CC(N)=O)C(N)=O (H-FKAEYQSPSVGQSKGYFLFRPRN-NH2)
[2]
  EC50: 0.42 nM

## N=C(N)NCCC[C@H](NC(=O)[C@@H]1CCCN1C(=O)[C@H](CCCNC(=N)N)NC(=O)[C@H](Cc1c[nH]c2ccccc12)NC(=O)[C@H](Cc1c[nH]c2ccccc12)NC(=O)Cc1cccs1)C(=O)O ({Acetyl(2-thienyl)}-WWRPR-OH)
[1]
  Drug metabolism: Metabolite_Detected
[3]
  remaining at 2 h, 1000 µM: 52%

## COc1ccc(C[C@H](NC(=O)[C@H](Cc2c[nH]c3ccccc23)NC(=O)Cc2cccs2)C(=O)N[C@@H](CCCNC(=N)N)C(=O)N2CCC[C@H]2C(=O)N[C@@H](CCCNC(=N)N)C(=O)N[C@@H](CC(N)=O)C(N)=O)cc1 ({Acetyl(2-thienyl)}-WY(Me)RPRN-NH2)
[4]
  Activity: inactive

## N=C(N)NCCC[C@H](NC(=O)[C@@H]1CCCN1C(=O)[C@H](CCCNC(=N)N)NC(=O)[C@H](Cc1cccc2ccccc12)NC(=O)[C@H](Cc1c[nH]c2ccccc12)NC(=O)Cc1cccs1)C(=O)N[C@@H](CC(N)=O)C(N)=O ({Acetyl(2-thienyl)}-W[1Nal]RPRN-NH2)
[4]
  Activity: inactive

## N=C(N)NCCC[C@H](NC(=O)[C@@H]1CCCN1C(=O)[C@H](CCCNC(=N)N)NC(=O)[C@H](Cc1ccc(-c2ccccc2)cc1)NC(=O)[C@H](Cc1c[nH]c2ccccc12)NC(=O)Cc1cccs1)C(=O)N[C@@H](CC(N)=O)C(N)=O ({Acetyl(2-thienyl)}-W[Bip]RPRN-NH2)
[5]
  Activity: Active
[4]
  Activity: inactive

## N=C(N)NCCC[C@H](NC(=O)[C@@H]1CCCN1C(=O)[C@H](CCCNC(=N)N)NC(=O)[C@H](Cc1ccc(C(=O)c2ccccc2)cc1)NC(=O)[C@H](Cc1c[nH]c2ccccc12)NC(=O)Cc1cccs1)C(=O)N[C@@H](CC(N)=O)C(N)=O ({Acetyl(2-thienyl)}-W[Bpa]RPRN-NH2)
[5]
  Activity: Active
[4]
  Activity: inactive

## N=C(N)NCCC[C@H](NC(=O)[C@@H]1CCCN1C(=O)[C@H](CCCNC(=N)N)NC(=O)[C@H](Cc1csc2ccccc12)NC(=O)[C@H](Cc1c[nH]c2ccccc12)NC(=O)Cc1cccs1)C(=O)N[C@@H](CC(N)=O)C(N)=O ({Acetyl(2-thienyl)}-W[Bta]RPRN-NH2)
[6]
  Activity: Active

## N=C(N)NCCC[C@H](NC(=O)[C@@H]1CCCN1C(=O)[C@H](CCCNC(=N)N)NC(=O)[C@@H](NC(=O)[C@H](Cc1c[nH]c2ccccc12)NC(=O)Cc1cccs1)C(c1ccccc1)c1ccccc1)C(=O)N[C@@H](CC(N)=O)C(N)=O ({Acetyl(2-thienyl)}-W[Dip]RPRN-NH2)
[7]
  Activity: inactive
[8]
  Activity: inactive

Reference: ChEMBL document CHEMBL4014341, “Discovery of a Human Neuromedin U Receptor 1-Selective Hexapeptide Agonist with Enhanced Serum Stability” (J Med Chem, 2017)
